ChEMBL document CHEMBL2169863, “Discovery, structure-activity relationship, and biological evaluation of noninhibitory small molecule chaperones of glucocerebrosidase” (J Med Chem, 2012)
Residue numbers refer to the chain shown, from its start. Activity calls are given as the source filed them. Unless noted, the calls are words filed in the database; no cut-off is given here.

How the values were obtained:
[1] = biological target: T1, Lysosomal acid glucosylceramidase (Homo sapiens, UniProt P04062, N409S); assay: Inhibition of glucocerebrosidase N370S mutant in Gaucher patient spleen homogenate using 4-methylumbellifereno-Glc as substrate incubated for 5 mins prior to substrate addition measured after 30 to 45 mins by fluorimetric analysis
[2] = biological target: T2, Lysosomal acid glucosylceramidase (Homo sapiens) (UniProt P04062); assay: Ratio of half-maximal activation concentration for wild type glucocerebrosidase to half-maximal activation concentration for wild type glucocerebrosidase in human spleen homogenate; format: tissue-based
T2 sequence (whole entry): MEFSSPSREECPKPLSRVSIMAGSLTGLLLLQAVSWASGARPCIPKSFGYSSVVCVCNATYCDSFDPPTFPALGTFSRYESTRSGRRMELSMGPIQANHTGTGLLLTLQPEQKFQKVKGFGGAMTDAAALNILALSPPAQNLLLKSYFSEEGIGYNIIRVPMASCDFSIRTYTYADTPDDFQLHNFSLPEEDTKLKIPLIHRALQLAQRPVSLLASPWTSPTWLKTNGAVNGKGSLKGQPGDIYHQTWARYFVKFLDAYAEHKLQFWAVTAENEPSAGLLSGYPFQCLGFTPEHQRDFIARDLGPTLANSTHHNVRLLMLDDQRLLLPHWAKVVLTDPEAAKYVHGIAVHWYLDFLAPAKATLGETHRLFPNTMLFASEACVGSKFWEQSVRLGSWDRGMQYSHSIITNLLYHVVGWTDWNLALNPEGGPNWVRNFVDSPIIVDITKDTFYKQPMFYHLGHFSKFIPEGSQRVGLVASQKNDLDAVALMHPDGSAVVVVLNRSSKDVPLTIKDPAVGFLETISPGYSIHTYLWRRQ

[3] = organism: Homo sapiens; assay: Ratio of half-maximal activation concentration for glucocerebrosidase N370S (unknwon origin) to half-maximal activation concentration for glucocerebrosidase N370S in Gaucher patient spleen homogenate; format: tissue-based
[4] = test system: T3, Lysosomal acid glucosylceramidase (Homo sapiens), P04062 [N409S]; assay: Activation of glucocerebrosidase N370S mutant using 4methylumbelliferone-Glc as substrate assessed as half-maximal activation concentration incubated for 5 mins prior to substrate addition measured after 30 to 45 mins by fluorimetric analysis
T3 sequence (whole entry): T2 sequence (whole entry) with N409S
Method in brief: (§1)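 Purified recombinant enzyme at 5 nM final: wt in citrate/KH₂PO₄ pH 5.9, N370S at pH 7, both with 0.01% Tween-20. Compound was titrated 0.5 nM to 58 μM and preincubated 5 min at room temperature. Reaction used 1 mM 4MU-Glc for 30−45 min at 37 °C and was stopped at pH 10. Read-out was fluorescence at Ex 365/Em 440 nm.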

[5] = biological target: T2, Lysosomal acid glucosylceramidase (Homo sapiens); assay: Activation of wild type glucocerebrosidase using resorufin beta-D-glucopyranoside as substrate incubated for 5 mins prior to substrate addition measured after 30 to 45 mins by fluorimetric analysis
Method in brief: (§2)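 Purified recombinant enzyme at 5 nM final: wt in citrate/KH₂PO₄ pH 5.9, N370S at pH 7, with 0.01% Tween-20. Compound was preincubated 5 min at room temperature. Resorufin β-D-glucopyranoside was 15 μM final for 30−45 min at 37 °C, stopped with Tris-HCl pH 8.0. Read-out was fluorescence at Ex 573/Em 610 nm.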

[6] = biological target: T2, Lysosomal acid glucosylceramidase (Homo sapiens); assay: Activation of wild type glucocerebrosidase in human spleen homogenate using resorufin beta-D-glucopyranoside as substrate incubated for 5 mins prior to substrate addition measured after 30 to 45 mins by fluorimetric analysis; format: tissue-based
Method in brief: (§3)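 Spleen homogenate (27 μg final) in pH 5 citrate/phosphate buffer with 0.01% Tween-20. Compound was titrated 0.5 nM to 58 μM and preincubated 5 min at room temperature. Resorufin β-D-glucopyranoside was 15 μM final, incubated 30−45 min at 37 °C and stopped with 1 M Tris-HCl pH 8.0. Read-out was fluorescence at Ex 573/Em 610 nm.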

[7] = biological target: T2, Lysosomal acid glucosylceramidase (Homo sapiens); assay: Activation of wild type glucocerebrosidase using 4methylumbelliferone-Glc as substrate assessed as half-maximal activation concentration incubated for 5 mins prior to substrate addition measured after 30 to 45 mins by fluorimetric analysis
Method in brief: as §1

[8] = test system: T3, Lysosomal acid glucosylceramidase (Homo sapiens), P04062 [N409S]; assay: Activation of glucocerebrosidase N370S mutant in Gaucher patient spleen homogenate using resorufin beta-D-glucopyranoside as substrate incubated for 5 mins prior to substrate addition measured after 30 to 45 mins by fluorimetric analysis; format: tissue-based
Method in brief: as §3

[9] = biological target: T2, Lysosomal acid glucosylceramidase (Homo sapiens); assay: Activation of wild type glucocerebrosidase in human spleen homogenate using 4methylumbelliferone-Glc as substrate assessed as half-maximal activation concentration incubated for 5 mins prior to substrate addition measured after 30 to 45 mins by fluorimetric analysis; format: tissue-based
Method in brief: (§4)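 Spleen homogenate (27 μg final) in pH 5 citrate/phosphate buffer with KCl, NaCl, MgCl₂ and 0.01% Tween-20. Compound was titrated 0.5 nM to 58 μM and preincubated 5 min at room temperature. Reaction used 1 mM 4MU-Glc for 30−45 min at 37 °C and was stopped with NaOH/glycine pH 10. Read-out was fluorescence at Ex 365/Em 440 nm. AC₅₀ is the average of N = 2.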

[10] = test system: T3, Lysosomal acid glucosylceramidase (Homo sapiens), P04062 [N409S]; assay: Activation of glucocerebrosidase N370S mutant using resorufin beta-D-glucopyranoside as substrate incubated for 5 mins prior to substrate addition measured after 30 to 45 mins by fluorimetric analysis
Method in brief: as §2

[11] = Activation of alpha-galactosidase using 4-MU-alpha-galactose as substrate
[12] = biological target: Lysosomal alpha-glucosidase (Homo sapiens) (UniProt P10253); assay: Activation of alpha-glucosidase using 4-MU-alpha-glucose as substrate
[13] = test system: T3, Lysosomal acid glucosylceramidase (Homo sapiens), P04062 [N409S]; assay: Activation of glucocerebrosidase N370S mutant in Gaucher patient spleen homogenates using 4-methylumbelliferone-Glc as substrate assessed as half-maximal activation concentration incubated for 5 mins prior to substrate addition measured after 30 to 45 mins by fluorimetric analysis; format: tissue-based
Method in brief: as §4

[14] = biological target: T1, Lysosomal acid glucosylceramidase; assay: Inhibition of glucocerebrosidase N370S mutant using 4-methylumbellifereno-Glc as substrate incubated for 5 mins prior to substrate addition measured after 20 mins by fluorimetric analysis
[15] = biological target: T4, Lysosomal acid glucosylceramidase (Homo sapiens, UniProt P04062); assay: Inhibition of wild type glucocerebrosidase in human spleen homogenate using 4-methylumbellifereno-Glc as substrate incubated for 5 mins prior to substrate addition measured after 20 mins by fluorimetric analysis; format: tissue-based
T4 sequence (P04062 whole entry): T2 sequence (whole entry)

[16] = biological target: T4, Lysosomal acid glucosylceramidase; assay: Inhibition of wild type glucocerebrosidase using 4-methylumbellifereno-Glc as substrate incubated for 5 mins prior to substrate addition measured after 20 mins by fluorimetric analysis
[17] = test system: T3, Lysosomal acid glucosylceramidase (Homo sapiens), P04062 [N409S]; assay: Activation of Glucocerebrosidase N370S/N370S mutant translocation to lysosome in Gaucher patient dermal fibroblasts incubated for 6 days by LAMP2 colocalization-based laser scanning confocal microscopic analysis relative to vehicle-treated control
Method in brief: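 N370S/N370S Gaucher dermal fibroblasts were treated 6 days at 1, 5 or 25 μM, with DMSO vehicle control. Cells were fixed in 3% paraformaldehyde, permeabilized with Triton-X and stained with anti-GCase R386 (Alexa555), anti-LAMP-2 (Alexa488) and DAPI. Confocal imaging used constant laser settings, scoring GCase/LAMP-2 colocalization.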

[18] = test system: Liver; assay: Metabolic stability in CD1 mouse liver microsomes assessed as compound remaining at 1 uM after 60 mins by LC/MS/MS analysis in absence of NADPH; format: ADME, Microsome; conditions: 1 h
Method in brief: (§5)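 Compound at 1 μM was incubated in duplicate with CD-1 mouse liver microsomes at 37 °C in 100 mM potassium phosphate pH 7.4 with 3 mM MgCl₂, with or without 2 mM NADPH, for 60 min. Reaction was quenched in cold acidified MeCN with internal standard. Parent was quantified by LC−MS/MS as percent of time zero.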

[19] = test system: T3, Lysosomal acid glucosylceramidase (Homo sapiens), P04062 [N409S]; assay: Activation of glucocerebrosidase N370S mutant using 4-methylumbelliferone-beta-Glc as substrate incubated for 5 mins prior to substrate addition measured after 30 to 45 mins by HPLC analysis
Method in brief: (§6)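 N370S/N370S patient spleen homogenate at 140 μg/well. Compound was tested at 9 concentrations, 1:2 dilutions from 50 μM. Substrate was 2 mM 4MU-Glc or the C12-BODIPY substrate at 25 μM; other conditions as the plate assay. Stopped reactions were separated on C18 HPLC with fluorescence detection: 4MU at 365/440 nm, C12-BODIPY-Cer at 506/540 nm.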

[20] = test system: Liver; assay: Metabolic stability in CD1 mouse liver microsomes assessed as compound remaining at 1 uM after 60 mins by LC/MS/MS analysis in presence of NADPH; format: ADME, Microsome; conditions: 1 h
Method in brief: as §5

[21] = test system: T3, Lysosomal acid glucosylceramidase (Homo sapiens), P04062 [N409S]; assay: Activation of glucocerebrosidase N370S mutant using C12-BODIPY-GlcCer as substrate assessed as half-maximal activation concentration incubated for 5 mins prior to substrate addition measured after 30 to 45 mins by HPLC analysis
Method in brief: as §6

[22] = biological target: T1, Lysosomal acid glucosylceramidase; assay: Inhibition of glucocerebrosidase N370S mutant in Gaucher patient spleen homogenate using 4-methylumbellifereno-Glc as substrate incubated for 5 mins prior to substrate addition measured after 20 mins by fluorimetric analysis; format: tissue-based

**Q.** Which IC50 [1] does the source give for `CCc1nnc(NC(=O)c2ccc(NS(=O)(=O)c3ccccc3)cc2)s1` here?
**A.** Not Active

**Q.** With `Cc1cc(C)n2ncc(C(=O)Nc3ccc(Cl)c(Cl)c3)c2n1` as the compound, how does the Ratio [2] read?
**A.** 3

**Q.** What about the Ratio [3] of the same compound?
**A.** 3

**Q.** What about the Activity [4] of the same compound?
**A.** 15.9 µM

**Q.** What about the Activity [5] of the same compound?
**A.** inactive

**Q.** And the Activity [6]?
**A.** inactive

**Q.** And the Activity [7]?
**A.** 14.1 µM

**Q.** What about the Activity [8] of the same compound?
**A.** inactive

**Q.** And the Activity [9]?
**A.** 4.47 µM

**Q.** And the Activity [10]?
**A.** inactive

**Q.** And the Activity [11]?
**A.** inactive

**Q.** What about the Activity [12] of the same compound?
**A.** inactive

**Q.** And the Activity [13]?
**A.** 3.66 µM

**Q.** For `S=C(NCCCc1c[nH]cn1)NCCCN(Cc1ccc(Cl)c(Cl)c1)c1ccc(Br)cn1`, which IC50 ([14]; read-out: IC50) is on record?
**A.** 2500 nM

**Q.** And the IC50 [15]?
**A.** 360 nM

**Q.** What about the IC50 [16] of the same compound?
**A.** 710 nM

**Q.** For `CCC(C)c1ccc(NC(=O)c2cnn3c(C(F)F)cc(C)nc23)cc1` (configuration not stated), which Ratio [2] is on record?
**A.** 3

**Q.** What about the Ratio [3] of the same compound?
**A.** 3

**Q.** What about the Activity [5] of the same compound?
**A.** inactive

**Q.** What about the Activity [6] of the same compound?
**A.** inactive

**Q.** What about the Activity [8] of the same compound?
**A.** inactive

**Q.** And the Activity [10]?
**A.** inactive

**Q.** What about the Activity [11] of the same compound?
**A.** inactive

**Q.** What about the Activity [12] of the same compound?
**A.** inactive

**Q.** With `Cc1cc(C)n2ncc(C(=O)NCCCCO)c2n1` as the compound, how does the Activity [17] read?
**A.** inactive

**Q.** And the Activity [11]?
**A.** inactive

**Q.** What about the Activity [12] of the same compound?
**A.** inactive

**Q.** What about the Activity [13] of the same compound?
**A.** inactive

**Q.** With `Cc1cc(C)n2ncc(C(=O)Nc3ccc(C(F)(F)F)cc3)c2n1` as the compound, how does the Stability [18] read?
**A.** 100%

**Q.** What about the Activity [19] of the same compound?
**A.** Dose-dependent effect

**Q.** What about the Stability [20] of the same compound?
**A.** 83%

**Q.** What about the Activity [21] of the same compound?
**A.** inactive

**Q.** And the Activity [11]?
**A.** inactive

**Q.** What about the Activity [12] of the same compound?
**A.** inactive

**Q.** What about the Activity [13] of the same compound?
**A.** 1.46 µM

**Q.** Which results are given for `CCc1ccc(NC(=O)c2cnn3c(C(F)F)cc(C)nc23)cc1`?
**A.** Ratio [2]: 3; Ratio [3]: 3; Activity [5]: inactive; Activity [6]: inactive; Activity [8]: inactive; Activity [10]: inactive; Activity [11]: inactive; Activity [12]: inactive; Activity [13]: 2.24 µM

**Q.** For `COc1ccc(Cl)cc1Nc1nc(NCCO)nc(N2CCCC2)n1`, which IC50 [1] is on record?
**A.** Not Active

**Q.** Which IC50 [14] does the source give for `O=S(=O)(c1ccc2ccccc2c1)N1CCN(c2nc(-c3cccs3)nc3ccccc23)CC1` here?
**A.** Not Active

**Q.** And the IC50 [15]?
**A.** 280 nM

**Q.** And the IC50 [22]?
**A.** 330 nM

**Q.** And the IC50 [16]?
**A.** 8900 nM

**Q.** What does the source list for `Cc1cc(C)n2ncc(C(=O)Nc3ccc(Br)cc3)c2n1`?
**A.** Stability [18]: 86%; Activity [19]: Dose-dependent effect; Stability [20]: 12%; Activity [21]: inactive; Activity [11]: inactive; Activity [12]: inactive; Activity [13]: 2.06 µM

**Q.** What does the source list for `O=C(Nc1ccccc1Sc1ccccc1)c1cnn2c(C(F)F)cc(C3CC3)nc12`?
**A.** Ratio [2]: 3; Ratio [3]: 3; Activity [5]: inactive; Activity [6]: inactive; Activity [19]: Dose-dependent effect; Activity [8]: inactive; Activity [21]: inactive; Activity [10]: inactive; Activity [11]: inactive; Activity [12]: inactive; Activity [13]: 4.6 µM
